Assay outcomes as filed in PubChem BioAssay.
Hits are enriched below; roughly 4.7% of the tested compounds scored in any of these assays.
AHR activator: activates the human aryl hydrocarbon receptor | AHR-responsive luciferase reporter cells, luminescence | AID 2796 | P35869 | activation, % at 5 µM | 2.5% of 320,000 active; in the data active means activation above about 47%;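 further: 0% = vehicle wells and 100% = reference agonist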
MC4R antag cAMP: human MC4R antagonism in cAMP assay; P32245; MC4R-expressing cells, MTII-stimulated cAMP, LANCE TR-FRET; inhibition, % at 6.5 µM; 0.48% of 360,000 active; AID 540295;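 active means inhibition above its plate's cutoff, the mean of tested wells on that plate plus 3 SD, cut at about 29% in these data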;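 further: 0% = Melanotan II alone and 100% = Melanotan II plus saturating MCL0020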
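Test system: U2OS cells stably expressing human melanocortin 4 receptor (MC4R); also added: Melanotan II challenge; compound: 6.5 µM single dose; timing: 30-min compound preincubation, 1-h Melanotan II challenge, 1-h detection, room temperature; signal: Eu-cAMP/anti-cAMP TR-FRET, emission 671 nm; repeats: one well per compound, no replicates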
HTR2A ag: activates the mouse 5-HT2A serotonin receptor | activation, % at 7.6 µM | 0.66% of 360,000 active | CHO-K1 mHTR2A beta-arrestin complementation, luminescence; percent of 30 µM serotonin response;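 active means activation above a run cutoff, the mean activation of all tested compounds plus 3 SD, cut at about 14% in these data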;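 further: 0% = plate median of compound wells and 100% = 30 µM serotonin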
Target sequence (P35363 whole entry, looked up): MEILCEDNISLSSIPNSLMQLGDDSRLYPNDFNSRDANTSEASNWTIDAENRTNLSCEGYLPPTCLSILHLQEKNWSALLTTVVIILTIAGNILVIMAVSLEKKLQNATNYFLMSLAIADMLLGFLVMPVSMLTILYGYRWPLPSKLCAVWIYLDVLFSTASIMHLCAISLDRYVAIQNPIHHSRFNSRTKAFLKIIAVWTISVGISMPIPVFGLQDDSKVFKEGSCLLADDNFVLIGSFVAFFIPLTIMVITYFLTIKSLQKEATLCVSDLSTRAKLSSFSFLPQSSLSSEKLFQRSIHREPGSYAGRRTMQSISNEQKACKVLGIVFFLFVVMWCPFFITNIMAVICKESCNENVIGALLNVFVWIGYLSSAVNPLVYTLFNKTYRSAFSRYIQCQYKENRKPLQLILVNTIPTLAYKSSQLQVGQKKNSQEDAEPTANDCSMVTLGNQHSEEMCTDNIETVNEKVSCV
MC4R barr agon: agonists of human melanocortin 4 receptor (MC4R) beta-arrestin. AID 540308. 0.98% of 360,000 active. P32245. U2OS MC4R beta-arrestin complementation, luminescence; percent of melanotan II response, DMSO zero. activation, % at 8.9 µM;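 active means activation above a per-plate cutoff, the mean activation of sample wells on that plate plus 3 SD, cut at about 8% in these data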
GAA850 FXN act: frataxin GAA850 promoter activation; HEK293 lucGAA850 FXN promoter luciferase reporter, 24 h; percent of 10 µM SAHA response; activation, % at 6 µM; 0.56% of 360,000 active; AID 540364;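 active means activation above the average of all compounds screened plus 3 SD, cutoff fixed separately per campaign, cut at about 7.5% in these data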;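 further: 0% = DMSO wells and 100% = 10 µM SAHA wells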
GAA30 counter: activates GAA30 frataxin promoter, counter-screen for GAA850 activators. 66% of 1,900 active. shares compounds with GAA850 FXN act. HEK293 lucGAA30 FXN promoter luciferase, 24 h; DMSO = 0%, 5 µM ipriflavone = 100%. activation, % at 6 µM;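 active means mean activation above the mean of solvent-only control wells plus 3 SD, cut at about 22% in these data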;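 further: counterscreen of GAA850 promoter hits where activity marks nonselective or luminescence artifacts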
GAA850 confirm: GAA850 FXN promoter activation confirmation; activation, % at 6 µM; 86% of 1,900 active; shares compounds with GAA850 FXN act; HEK293 lucGAA850 FXN promoter luciferase reporter, 24 h; 100% = activation by SAHA;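 active means mean activation above a set limit taken from the primary screen, cut at about 8% in these data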;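 further: 0% = DMSO wells and 100% = 10 µM SAHA wells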
* marks the source's active call; other numbers are inactive results; · = not tested or not shown.

SMILES	AHR activator	MC4R antag cAMP	HTR2A ag	MC4R barr agon	GAA850 FXN act	GAA30 counter	GAA850 confirm
CCC(C)c1ccccc1N1CC(C(=O)Nc2cc(S(=O)(=O)N3CCOCC3)ccc2OC)CC1=O (stereo not drawn)	0	9	1	0	3	·	·
O=C1c2ccccc2C(c2nnnn2-c2ccc3c(c2)OCCO3)N1C1CC1 (stereo not drawn)	·	·	4	·	·	·	·
Cc1ccc(CNc2ccc3c(c2)ncn3C(C)(C)C)cc1	27	-5	3	-4	10.0*	107*	37*
Cc1nn2cc(-c3ncc(C(F)(F)F)cc3Cl)cnc2c1Br	4	-4	6	1	10.0*	54*	20*
O=S(=O)(c1ccc(NC(=S)NC23CC4CC(CC(C4)C2)C3)cc1)N1CCCCC1	·	14	0	3	-1	·	·
COc1ccc(C2CC(c3ccc(OC)c(OC)c3)=NN2S(C)(=O)=O)cc1 (stereo not drawn)	23	-7	0	-2	8.2*	105*	40*
Cc1ccc(NC(=O)c2c(Cl)nc3ccccn23)cc1	29	4	4	-1	10*	116*	37*
Cc1ccc(S(=O)(=O)CCN2CCC(n3cccc3)CC2)cc1	-1	-3	-5	2	1	·	·
COc1ccc(-c2cc(C(F)(F)F)nc(S(=O)(=O)CCCC(=O)Nc3cc(C)on3)n2)cc1OC	·	-8	3	-3	10*	58*	83*
COc1cccc(-c2cc3nc4c(c(N5CCC6(CC5)OCCO6)n3n2)CCC4)c1	-8	15	-3	2	2	·	·
C/C(=C/CCC(C)(O)C1CC[C@@]2(C)[C@@H]3CC=C4[C@@H](CC[C@H](O[C@H]5O[C@@H](CO)[C@H](O)[C@@H](O)[C@@H]5O)C4(C)C)[C@]3(C)C(=O)C[C@]12C)CO[C@@H]1O[C@H](CO)[C@@H](O)[C@H](O)[C@H]1O (stereo partly drawn)	-1	-1	5	0	2	·	·
O=S(=O)(CC(CN1CCCCC1)N1CCCCC1)c1ccccc1 (stereo not drawn)	-1	4	0	-1	8.4*	76*	30*
COc1cccc(C(C)NC(=O)c2ccncc2)c1 (stereo not drawn)	-2	14	-2	2	1	·	·
Cc1cccc(C)c1NC(=O)CSc1nc(COc2ccccc2)nc2ccccc12	19	11	-2	7	1	·	·
CC(OC(=O)c1ccc(Cl)nc1)C(=O)NC1CCCC1 (stereo not drawn)	-2	11	8	-3	0	·	·
CC(C)CCNC(=O)[C@@H](Cc1ccccc1)NC(=O)CC[C@H]1O[C@@H](n2ccc(=O)[nH]c2=O)[C@H](O)[C@@H]1O	·	·	4	·	·	·	·
CSc1ccccc1NC(=O)CN(C)C(=O)c1ccc(NC(=O)c2cccs2)cc1	0	10	-6	-1	-3	·	·
COc1nc(=O)n(C2C=CC(=O)O2)cc1F (stereo not drawn)	·	-9	5	-1	14*	-20	0
Cc1cc(C)nc(Nc2n[nH]c(-c3ccc(N)cc3)n2)n1	22	-3	3	1	8.2*	93*	34*
COC(=O)c1ccc(NC(=O)c2ccc3c(c2)NC(=O)C2CCCN32)cc1 (stereo not drawn)	1	·	·	·	·	·	·
CCN(C(=O)CSc1ncccn1)c1cccc2ccccc12	0	-4	5	-1	0	·	·
CCOc1ccccc1N1CC(C(=O)Nc2cc(S(=O)(=O)N3CCOCC3)ccc2OC(C)C)CC1=O (stereo not drawn)	·	9	2	-1	10*	16	7
CCOC(=O)c1c(C)nc(-c2ccccc2)nc1N	31	5	0	0	8.0*	131*	39*
COC(=O)c1sccc1NC(=O)COc1ccccc1Cl	6	13	1	-1	7.9*	81*	29*
COC(=O)C(NC(=O)c1ccc(F)cc1)(Nc1ncc(S(=O)(=O)c2ccc([N+](=O)[O-])cc2)s1)C(F)(F)F (stereo not drawn)	3	12	-5	-1	9.8*	21	14*
SMILES	AHR activator	MC4R antag cAMP	HTR2A ag	MC4R barr agon	GAA850 FXN act	GAA30 counter	GAA850 confirm
Cc1nc(/N=C(\N)NC(=O)c2ccccc2)nc2ccccc12	63*	0	6	-1	8.3*	97*	33*
Cc1cc(=O)[nH]c(SCC(=O)NC2CCCCCC2)n1	-1	3	3	-1	4	·	·
Nc1ccc2nc(-c3cc(Cl)c(N)c(Cl)c3)[nH]c2c1	39	-7	-9	-1	8.3*	160*	50*
O=C(COc1ccc(F)cc1)N(Cc1ccc(Cl)cc1)C1CCS(=O)(=O)C1 (stereo not drawn)	4	8	-1	-2	1	·	·
COc1cc(/C=C2\COC/C(=C\c3ccc(O)c(OC)c3)C2=O)ccc1O	-1	8	0	8	-9	·	·
Cc1cc(-c2ccc(Cl)cc2)c(C#N)c(N)n1	17	-10	4	0	8.2*	16	15*
Cc1cccc(C)c1NC(=O)COC(=O)c1ccccc1Nc1ccccc1	0	10	-2	0	1	·	·
CC(=O)N1CCc2cc(NC(=O)C3(C)CCN3Cc3ccc(C(C)C)cc3)ccc21 (stereo not drawn)	·	10	4	0	2	·	·
COC(=O)C(NC(=O)c1ccccc1C)(Nc1ncc(S(=O)(=O)c2ccc([N+](=O)[O-])cc2)s1)C(F)(F)F (stereo not drawn)	3	-1	-9	-2	0	·	·
CCn1c2ccc(C)cc2c2nc3cc(C(=O)O)ccc3nc21	7	8	4	4	8.0*	147*	47*
COc1ccc(N2CCN(C(=O)C(=O)c3cc(OC)c4ccccc4c3)CC2)cc1	·	·	4	·	·	·	·
O=[N+]([O-])c1ccc(S(=O)(=O)CC(CN2CCCCC2)N2CCCCC2)cc1 (stereo not drawn)	-1	13	-6	-5	5	·	·
CCNC(=O)C1(C)CCN1Cc1cc(-c2ccccc2)n(C)n1 (stereo not drawn)	·	7	-1	0	0	·	·
COC(=O)c1ccc(CSc2nc3ccccc3c(=O)n2-c2ccccc2)o1	-1	-37	-4	0	16*	21	12*
O=C(N/N=C/c1cc2ccccc2nc1Cl)[C@H]1C[C@@H]1c1ccccc1	13	14	-1	2	1	·	·
N#CC(c1ccccc1)(c1ncc(C(F)(F)F)cc1Cl)N1CCOCC1 (stereo not drawn)	0	8	-1	0	11*	26*	9.1*
